Consider 20 molecules from ChEMBL document CHEMBL3804800, “(E)-3-Heteroarylidenechroman-4-ones as potent and selective monoamine oxidase-B inhibitors” (Eur J Med Chem, 2016).

In data set [1] the target is T1, Amine oxidase [flavin-containing] B (Homo sapiens, UniProt P27338).
T1 sequence (P27338 whole entry): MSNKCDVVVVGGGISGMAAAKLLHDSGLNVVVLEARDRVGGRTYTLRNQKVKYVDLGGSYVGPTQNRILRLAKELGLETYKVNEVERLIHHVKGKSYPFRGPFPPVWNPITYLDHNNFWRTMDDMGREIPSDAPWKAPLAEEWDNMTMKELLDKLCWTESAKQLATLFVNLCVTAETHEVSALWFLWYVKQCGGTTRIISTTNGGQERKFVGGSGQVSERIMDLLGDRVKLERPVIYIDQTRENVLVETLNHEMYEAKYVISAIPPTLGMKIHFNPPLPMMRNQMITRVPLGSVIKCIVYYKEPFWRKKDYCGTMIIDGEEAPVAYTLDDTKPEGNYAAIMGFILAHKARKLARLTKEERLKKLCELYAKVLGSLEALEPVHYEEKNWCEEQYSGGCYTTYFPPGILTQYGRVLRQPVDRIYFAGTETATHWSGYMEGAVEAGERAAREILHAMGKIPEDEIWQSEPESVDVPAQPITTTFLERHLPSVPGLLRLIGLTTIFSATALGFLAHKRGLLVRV
Description: biochemical. The data set is classed as cell-based, BTI-TN-5B1-4.

The nature of data set [2]: Selectivity index, ratio of IC50 for human recombinant microsomal MAO-A expressed in baculovirus infected BTI-TN-5B1-4 cells to IC50 for human recombinant microsomal MAO-B expressed in baculovirus infected BTI-TN-5B1-4 cells.
Data set [3] addresses T2, Amine oxidase [flavin-containing] A (Homo sapiens, UniProt P21397).
T2 sequence (P21397 whole entry): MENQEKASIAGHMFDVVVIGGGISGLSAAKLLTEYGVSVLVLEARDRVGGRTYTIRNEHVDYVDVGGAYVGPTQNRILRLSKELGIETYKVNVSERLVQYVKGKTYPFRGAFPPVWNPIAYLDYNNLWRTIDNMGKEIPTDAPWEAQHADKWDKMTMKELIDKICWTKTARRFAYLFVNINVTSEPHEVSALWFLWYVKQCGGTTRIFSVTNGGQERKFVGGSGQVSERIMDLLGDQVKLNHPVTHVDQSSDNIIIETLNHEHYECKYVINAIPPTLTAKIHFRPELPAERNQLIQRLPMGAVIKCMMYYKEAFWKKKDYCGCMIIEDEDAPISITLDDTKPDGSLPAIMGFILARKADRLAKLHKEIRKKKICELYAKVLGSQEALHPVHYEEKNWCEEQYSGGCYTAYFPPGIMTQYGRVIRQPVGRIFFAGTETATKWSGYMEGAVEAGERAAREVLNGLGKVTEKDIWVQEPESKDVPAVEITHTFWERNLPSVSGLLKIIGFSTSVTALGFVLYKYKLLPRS
Briefly: Inhibition of human recombinant microsomal MAO-A expressed in baculovirus infected BTI-TN-5B1-4 cells using p-tyramine as substrate assessed as reduction in H2O2 production at 100 uM preincubated for 15 mins followed by substrate addition measured for 15 mins Amplex red dye based fluorimetric method relative to control. As to conditions: for inhibition at 100 µM: BTI-TN-5B1-4, human, 0.25 h; for inhibition (INH): human, bti-tn-5b1-4, 0.25 h, 100 µM; call rule not given here. An outline of the steps: (§1)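 Microsomal hMAO-A or hMAO-B from baculovirus-infected BTI-TN-5B1-4 insect cells. Activity read as H2O2 formed from p-tyramine, detected by Amplex Red resorufin fluorescence. Test compounds were checked for direct reaction with Amplex Red. Highest concentration tested was 100 μM for some compounds and 1 mM for others. Mean ± S.E.M. from five experiments.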

Data set [4] addresses T1, Amine oxidase [flavin-containing] B. Description: Reversible inhibition of human recombinant microsomal MAO-B expressed in baculovirus infected BTI-TN-5B1-4 cells at 10 times IC50 using p-tyramine as substrate assessed as reduction in H2O2 production preincubated for 30 mins followed by substrate addition for 15 mins followed by compound dilution by Amplex red dye based fluorimetric method. The note with it: bti-tn-5b1-4, 0.25 h. An outline of the steps:
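Dilution method. […] The mixture was then diluted 100-fold into buffer containing Amplex Red, horseradish peroxidase and p-tyramine, and the reaction was monitored for 15 min. Slope was compared with a control preincubated and diluted without inhibitor.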

For data set [5] the target is unchanged. Briefly: Inhibition of human recombinant microsomal MAO-B expressed in baculovirus infected BTI-TN-5B1-4 cells using p-tyramine as substrate assessed as reduction in H2O2 production at 1 mM preincubated for 15 mins followed by substrate addition measured for 15 mins Amplex red dye based fluorimetric method. The note with it: bti-tn-5b1-4, 0.25 h, 1000 µM. An outline of the steps: as §1

One may read the IC50 as the point on the concentration scale where inhibition reaches its midpoint. A higher IC50 goes with a need for much substance. In general, inhibition refers to the drop in the measured response relative to a control, in per cent. On to `O=C1/C(=C/c2ccsc2)COc2ccccc21`, for which half-maximal inhibition in data set [1] (IC50) required 1.73 µM. In data set [2], the Ratio IC50 was determined as 58. For the same molecule, the inhibition at 100 µM in data set [3] worked out at 40%.

`O=C1/C(=C/c2cccnc2)COc2ccccc21` registered an IC50 in data set [1] of 8.23 µM. Moreover, the Ratio IC50 in data set [2] was above 12. The “inhibition (INH)” value in data set [3] is “Not Active”.

In data set [1], `O=C1/C(=C/c2cccs2)COc2ccccc21` returned a 50% inhibitory concentration (IC50) of 1.13 µM. The Ratio IC50 in data set [2] came to 88. For the same molecule, in data set [3], the inhibition at 100 µM is 40%.

As to `O=C1/C(=C/c2ccco2)COc2ccccc21`, the half-inhibitory concentration (IC50) in data set [1] was 3.77 µM. In data set [2], the Ratio IC50 was found to be 27. Besides, in data set [3], the inhibition at 100 µM worked out at 40%.

The molecule `O=C1/C(=C/c2c[nH]c3ccccc23)COc2ccccc21` displayed a half-inhibitory concentration (IC50) in data set [1] of 0.181 µM. The Ratio IC50 in data set [2] was determined as 551. In data set [3], the inhibition at 100 µM was determined as 40%.

As for `CN(C)c1ncc(/C=C2\COc3ccccc3C2=O)cn1`, the IC50 in data set [1] is 0.241 µM. For the same molecule, the Ratio IC50 in data set [2] was above 415. Moreover, the “inhibition (INH)” value in data set [3] is given as “Not Active”.

Molecule `CN(C)c1ncc(/C=C2\COc3cc(Cl)cc(Cl)c3C2=O)cn1` yielded a half-maximal inhibitory concentration (IC50) in data set [1] of 0.0106 µM. Moreover, the Ratio IC50 in data set [2] was above 9450. In addition, the “inhibition (INH)” value in data set [4] is listed as “Active”; in data set [3], “Not Active”.

As for `O=C1/C(=C/c2ccccn2)COc2ccccc21`, half-maximal inhibition in data set [1] (IC50) required 2.94 µM. Besides, in data set [2], the Ratio IC50 is above 34. In data set [3], the “inhibition (INH)” value is “Not Active”.

Take `O=C(NCCN1CCOCC1)c1ccc(Cl)cc1` [MOCLOBEMIDE]: the “inhibition (INH)” value in data set [5] is recorded as “Not Active”.

The molecule `O=C1/C(=C/c2c[nH]cn2)COc2ccccc21` registered a half-inhibitory concentration (IC50) in data set [1] of 20.2 µM. Further, the Ratio IC50 in data set [2] worked out at 5. The inhibition at 100 µM in data set [3] came out at 40%.

Molecule `COc1ccc2c(c1)OC/C(=C\c1c[nH]cn1)C2=O` displayed a half-maximal inhibitory concentration (IC50) in data set [1] of 10.6 µM. In addition, the Ratio IC50 in data set [2] came out at 9.4. In addition, the inhibition at 100 µM in data set [3] was determined as 40%.

In data set [1], `O=C1/C(=C/c2ccc[nH]2)COc2ccccc21` had a concentration for half-maximal inhibition (IC50) of 13.8 µM. The Ratio IC50 in data set [2] worked out at 7.3. Besides, in data set [3], the inhibition at 100 µM was found to be 40%.

On to `CN(C)c1ccc(/C=C2\COc3ccccc3C2=O)cn1`, for which the IC50 in data set [1] amounted to 0.213 µM. Further, in data set [2], the Ratio IC50 is above 469. Further, in data set [3], the “inhibition (INH)” value is “Not Active”.

`Nc1ccc(/C=C2\COc3ccccc3C2=O)cn1` gave a 50% inhibitory concentration (IC50) in data set [1] of 2.39 µM. In addition, the Ratio IC50 in data set [2] is above 42. For the same molecule, the “inhibition (INH)” value in data set [3] is on record as “Not Active”.

`CN(C)c1ccc(/C=C2\COc3cc(Cl)cc(Cl)c3C2=O)cn1` registered a half-inhibitory concentration (IC50) in data set [1] of 10.5 µM. In addition, the Ratio IC50 in data set [2] worked out at 9.5. Moreover, the inhibition at 100 µM in data set [3] turned out to be 40%.

As for `COc1ccc2c(c1)OC/C(=C\c1cnc(N(C)C)nc1)C2=O`, in data set [1], half-maximal inhibition (IC50) required 10.4 µM. In addition, in data set [2], the Ratio IC50 was above 9.6. The “inhibition (INH)” value in data set [3] is reported as “Not Active”.

For `Nc1ncc(/C=C2\COc3ccccc3C2=O)cn1`, the IC50 in data set [1] worked out at 18.3 µM. Moreover, the Ratio IC50 in data set [2] is above 5.5. The “inhibition (INH)” value in data set [3] was “Not Active”.

`O=C1/C(=C/c2c[nH]cn2)COc2cc(Cl)cc(Cl)c21`: the IC50 in data set [1] came out at 10.2 µM. For the same molecule, the Ratio IC50 in data set [2] turned out to be 9.8. In data set [3], the inhibition at 100 µM worked out at 40%.

For the molecule `O=C1Nc2ccccc2C1=O` [ISATIN], in data set [3], the “inhibition (INH)” value is recorded as “Not Active”.

Regarding `O=C1/C(=C/c2ccncc2)COc2ccccc21`, in data set [1], it took 12.4 µM to reach half-maximal inhibition (IC50). Also, in data set [2], the Ratio IC50 was above 8. In data set [3], the “inhibition (INH)” value was “Not Active”.
